Measured values taken from ChEMBL document CHEMBL3580590, “A Developability-Focused Optimization Approach Allows Identification of in Vivo Fast-Acting Antimalarials: N-[3-[(Benzimidazol-2-yl)amino]propyl]amides” (J Med Chem, 2015).
In brackets after ≈: the same amount, converted by molar mass. Activity calls are given as the source filed them. No cut-off for these calls is given here.

Tests used:
[1] = Cytotoxicity against human HepG2 cells by ATP bioluminescene method; assay type: cell-based; conditions: read-out: TC50 (the source's name)
Plasmodium falciparum [2] = assay: Antimalarial activity against chloroquine and pyrimethamine-resistant Plasmodium falciparum W2 assessed as inhibition of parasite growth; assay type: functional, organism-based
How it was run: (§1)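 Growth inhibition by [3H]-hypoxanthine incorporation, which tracks parasite growth. Parasitised RBC culture (0.5% parasitemia, 2% haematocrit) in RPMI-1640 with 5% Albumax and 5 μM hypoxanthine, exposed to serial drug dilutions. Cells harvested onto glass-fibre filters, radioactivity counted, IC50 derived.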

[3] = Clearance in CD1 mouse at 1 mg/kg, iv by LC-MS/MS analysis; assay type: ADME, organism-based; conditions: in vivo
How it was run: (§2)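 Mice were dosed IV at 1 mg/kg (0.1 mg/mL in 20% encapsine, 5% DMSO in saline) or PO at 10 mg/kg (1 mg/mL suspension in 1% methylcellulose), 10 mL/kg each. After IV dosing, blood was sampled from 5 min to 24 h. Blood was mixed 1:1 with 0.1% saponine and frozen at −80 °C. Samples were acetonitrile-extracted and analyzed by positive-ESI LC-MS/MS.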

Plasmodium falciparum [4] = conditions: 3D70087/N9, 100 mg/kg
[5] = Solubility of the compound in fasted state simulated intestinal fluid; assay type: ADME
Plasmodium falciparum [6] = assay: Antimalarial activity against erythrocytic stage of Plasmodium falciparum 3D70087/N9 infected in NSG mouse engrafted with human erythrocytes assessed as parasite killing at 100 mg/kg, po qd for 4 days starting from day 3 to day 6 after parasite infection measured 48 hrs after initiation of drug treatment by Giemsa-staining based microscopy; assay type: functional, organism-based
[7] = Oral bioavailability in CD1 mouse at 10 mg/kg administered via gavage by LC-MS/MS analysis; assay type: ADME, organism-based; conditions: in vivo; how it was run: as §2
[8] = Kinetic solubility of the compound in DMSO/phosphate buffered saline at pH 7.4 by chemiluminescent nitrogen detection method; assay type: physicochemical; conditions: read-out: Kinetic_solubility
How it was run: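 Kinetic solubility from DMSO stock solution in phosphate-buffered saline, pH 7.4, quantified by chemiluminescent nitrogen detection.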

Plasmodium falciparum [9] = assay: Antimalarial activity against Plasmodium falciparum 3D7A infected in red blood cells assessed as inhibition of parasite growth after 24 hrs by [3H]hypoxanthine incorporation assay; assay type: functional, organism-based
How it was run: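 P. falciparum 3D7 parasitized RBC (0.5% parasitemia, 2% hematocrit) in RPMI-1640 with 5% albumax and 5 μM hypoxanthine. 3H-hypoxanthine was then added for a further 24 h. Cells were harvested onto glass-fiber filters and incorporation was read by scintillation; IC50 was derived.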

Plasmodium falciparum [10] = assay: Antimalarial activity against chloroquine and pyrimethamine-resistant Plasmodium falciparum V1/S assessed as inhibition of parasite growth; assay type: functional, organism-based; how it was run: as §1
[11] = target: Voltage-gated inwardly rectifying potassium channel KCNH2 (Homo sapiens, UniProt Q12809); assay: Inhibition of human ERG by IonWorks electrophysiology
[12] = Selectivity index, ratio of TC50 for human HepG2 cells to IC50 for Plasmodium falciparum 3D7A; assay type: toxicity, cell-based; conditions: read-out: Selectivity Index

Chain of Voltage-gated inwardly rectifying potassium channel KCNH2 (Q12809 whole entry): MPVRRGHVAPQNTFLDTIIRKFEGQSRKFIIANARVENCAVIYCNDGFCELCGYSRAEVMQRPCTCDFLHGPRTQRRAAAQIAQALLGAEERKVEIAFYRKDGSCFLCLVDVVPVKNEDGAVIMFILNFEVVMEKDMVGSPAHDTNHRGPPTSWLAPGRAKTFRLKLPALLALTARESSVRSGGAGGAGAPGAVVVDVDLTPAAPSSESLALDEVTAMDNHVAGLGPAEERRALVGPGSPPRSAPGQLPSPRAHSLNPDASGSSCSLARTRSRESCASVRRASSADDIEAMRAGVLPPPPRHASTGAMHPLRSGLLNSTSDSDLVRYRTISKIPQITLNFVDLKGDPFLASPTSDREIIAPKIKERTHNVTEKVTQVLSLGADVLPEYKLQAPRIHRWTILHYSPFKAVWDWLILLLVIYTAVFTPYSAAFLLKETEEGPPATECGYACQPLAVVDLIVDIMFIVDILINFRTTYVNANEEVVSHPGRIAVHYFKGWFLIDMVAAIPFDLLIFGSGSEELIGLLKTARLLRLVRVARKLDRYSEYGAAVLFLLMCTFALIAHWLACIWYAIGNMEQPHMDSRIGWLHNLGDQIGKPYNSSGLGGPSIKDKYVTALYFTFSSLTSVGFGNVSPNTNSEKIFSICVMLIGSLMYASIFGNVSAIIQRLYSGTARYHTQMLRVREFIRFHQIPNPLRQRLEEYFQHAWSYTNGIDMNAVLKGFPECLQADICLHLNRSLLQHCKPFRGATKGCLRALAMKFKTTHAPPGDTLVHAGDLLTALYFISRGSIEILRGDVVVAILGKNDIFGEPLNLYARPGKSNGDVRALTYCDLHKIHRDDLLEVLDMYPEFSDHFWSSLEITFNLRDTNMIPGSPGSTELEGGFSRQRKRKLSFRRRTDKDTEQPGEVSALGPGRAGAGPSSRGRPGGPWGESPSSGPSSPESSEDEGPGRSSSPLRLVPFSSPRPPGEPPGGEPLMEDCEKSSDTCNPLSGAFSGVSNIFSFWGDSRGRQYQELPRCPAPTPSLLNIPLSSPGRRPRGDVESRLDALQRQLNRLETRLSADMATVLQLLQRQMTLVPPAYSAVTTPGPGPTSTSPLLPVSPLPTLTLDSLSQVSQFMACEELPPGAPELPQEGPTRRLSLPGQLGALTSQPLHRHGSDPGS

SMILES	IC50 (Plasmodium falciparum [9])	also measured
O=C(NCCCNc1nc2ccccc2[nH]1)c1cc(Cl)cc(Cl)c1	94 nM	CC50 [1]: 36300 nM; IC50 (Plasmodium falciparum [2]): 410 nM; clearance [3]: 39.7 mL/min/kg; inhibition (Plasmodium falciparum [4]): Active; solubility [5]: > 100 µg/mL; Activity (Plasmodium falciparum [6]): Active; bioavailability [7]: 81%; solubility kinetic [8]: 239 µM (≈ 86.8 µg/mL); IC50 (Plasmodium falciparum [10]): 1030 nM
O=C(CCNC(=O)c1cc(Cl)cc(Cl)c1)Nc1nc2ccccc2[nH]1	4180 nM	
O=C(NCCCNc1nc2ccccc2[nH]1)C1CCC(O)CC1 (stereo unspecified)	> 5000 nM	
O=C(NCCCNc1nc2ccccc2[nH]1)c1ccccc1Cl	1050 nM	
CCc1nc(N)nc(N)c1-c1ccc(Cl)cc1 [PYRIMETHAMINE]	68 nM	IC50 (Plasmodium falciparum [2]): > 20000 nM; IC50 (Plasmodium falciparum [10]): > 20000 nM
O=C(NCCCNc1nc2ccccc2[nH]1)c1ccncc1	> 5000 nM	
Cc1ccc(C(=O)NCCCNc2nc3ccccc3[nH]2)s1	1830 nM	
O=C(NCCCNc1nc2ccccc2[nH]1)c1cccc(C(F)(F)F)c1	140 nM	
O=C(NCCCCc1nc2ccccc2[nH]1)c1cc(Cl)cc(Cl)c1	> 5000 nM	
O=C(NC1CCN(c2nc3ccccc3[nH]2)C1)c1cc(Cl)cc(Cl)c1 (stereo unspecified)	> 5000 nM	
CN1CCN(Cc2ccc(C(=O)NCCCNc3nc4ccccc4[nH]3)cc2)CC1	> 5000 nM	
O=C(NCCCNc1nc2ccccc2[nH]1)c1cc(Cl)c(O)c(Cl)c1	> 5000 nM	
COc1cc(OC)cc(C(=O)NCCCNc2nc3ccccc3[nH]2)c1	330 nM	
CN(CCCNc1nc2ccccc2[nH]1)C(=O)c1cc(Cl)cc(Cl)c1	> 5000 nM	
O=C(NCCCNc1nc2ccccc2[nH]1)c1ccc2c(c1)CCO2	3260 nM	
O=C(NCCCNc1nc2ccccc2[nH]1)c1ccc2c(c1)OCCO2	1650 nM	
O=C(NCCCNc1nc2ccccc2[nH]1)c1c(Cl)cccc1Cl	> 5000 nM	
Cc1cccc(C(=O)NCCCNc2nc3ccccc3[nH]2)c1	970 nM	
COc1c(Cl)cc(C(=O)NCCCNc2nc3ccccc3[nH]2)cc1Cl	100 nM	
O=C(NCCCNc1nc2ccccc2[nH]1)c1ccnc(C(F)(F)F)c1	250 nM	CC50 [1]: > 100000 nM; solubility kinetic [8]: 349 µM (≈ 127 µg/mL)
N#Cc1ccc(C(=O)NCCCNc2nc3ccccc3[nH]2)cc1F	1370 nM	
O=C(NCCCNc1nc2ccccc2[nH]1)C1CCC(CO)CC1 (stereo unspecified)	> 5000 nM	
O=C(NCCCNc1nc2ccccc2[nH]1)C1CCOCC1	2640 nM	
O=C(c1cc(Cl)cc(Cl)c1)N1CCN(c2nc3ccccc3[nH]2)CC1	2520 nM	

SMILES	IC50 (Plasmodium falciparum [9])	also measured
O=C(NCCCNc1nc2ccccc2[nH]1)c1cc(Cl)ccc1Cl	1210 nM	
O=C(NCC1(CNc2nc3ccccc3[nH]2)CC1)c1cc(Cl)cc(Cl)c1	1030 nM	
CN(CCCNC(=O)c1cc(Cl)cc(Cl)c1)c1nc2ccccc2[nH]1	1800 nM	
O=C(NCCCNc1nc2ccccc2[nH]1)c1ccc(Cl)cc1	1080 nM	
O=C(NCCCNc1nc2ccccc2[nH]1)c1cccnc1	> 5000 nM	
O=C(NCCCNc1nc2ccccc2[nH]1)c1cccc(OC(F)(F)F)c1	370 nM	
O=C(Nc1cccc(-c2nc3ccccc3[nH]2)c1)c1cc(Cl)cc(Cl)c1	1520 nM	IC50 [11]: > 14800 nM; selectivity ratio [12]: 17.3; CC50 [1]: 26300 nM; solubility kinetic [8]: 64 µM (≈ 24.5 µg/mL)
COC(=O)c1ccc2[nH]c(NCCCNC(=O)c3cc(Cl)cc(Cl)c3)nc2c1	150 nM	CC50 [1]: 25700 nM; solubility kinetic [8]: 29 µM (≈ 12.2 µg/mL)
O=C(NCCCNc1nc2ccncc2[nH]1)c1cc(Cl)cc(Cl)c1	1060 nM	
O=C(NC1(c2nc3ccccc3[nH]2)CC1)c1cc(Cl)cc(Cl)c1	> 5000 nM	
O=C(NCCCNc1nc2ccccc2[nH]1)c1cccc(Cl)c1Cl	3420 nM	
O=C(Cc1cccc(Cl)c1)NCCCNc1nc2ccccc2[nH]1	660 nM	
O=C(NCCCNc1nc2ccccc2[nH]1)c1cccc(CN2CCCC2)c1	> 5000 nM	
N#Cc1cccc(C(=O)NCCCNc2nc3ccccc3[nH]2)c1	380 nM	
O=C(NCCCNc1nc2ccccc2[nH]1)c1ccc(CN2CCCC2)cc1	2300 nM	CC50 [1]: > 100000 nM; solubility kinetic [8]: 322 µM (≈ 122 µg/mL)
CC(CNC(=O)c1cc(Cl)cc(Cl)c1)CNc1nc2ccccc2[nH]1 (stereo unspecified)	520 nM	
O=C(O)c1ccc2[nH]c(NCCCNC(=O)c3cc(Cl)cc(Cl)c3)nc2c1	> 5000 nM	
O=C(NCCCNc1nc2ccccc2[nH]1)c1cc(F)cc(F)c1	320 nM	
COc1cccc(C(=O)NCCCNc2nc3ccccc3[nH]2)c1	930 nM	
O=C(NCCCNc1nc2ccccc2[nH]1)c1ccc(Cl)cc1Cl	4030 nM	
CC(CCNC(=O)c1cc(Cl)cc(Cl)c1)Nc1nc2ccccc2[nH]1 (stereo unspecified)	1580 nM	
O=C(NCCCNc1nc2ccccc2[nH]1)c1ccc2c(c1)OCO2	3360 nM	
O=C(NCCCNc1nc2ccccc2[nH]1)C1CCCCC1	1800 nM	
Cn1c(NCCCNC(=O)c2cc(Cl)cc(Cl)c2)nc2ccccc21	> 5000 nM	

SMILES	IC50 (Plasmodium falciparum [9])	also measured
O=C(NCCCNc1nc2ccccc2[nH]1)c1cccc(O)c1	> 5000 nM	
N#Cc1ccc2[nH]c(NCCCNC(=O)c3cc(Cl)cc(Cl)c3)nc2c1	1470 nM	
O=C(NCCCCNc1nc2ccccc2[nH]1)c1cc(Cl)cc(Cl)c1	400 nM	
O=C(NCCCNc1nc2ccccc2[nH]1)c1ccccn1	> 5000 nM	
CS(=O)(=O)Nc1cccc(C(=O)NCCCNc2nc3ccccc3[nH]2)c1	> 5000 nM	
O=C(NCCCNc1nc2ccccc2[nH]1)c1ccccc1	3170 nM	
CN(C)Cc1ccc(C(=O)NCCCNc2nc3ccccc3[nH]2)cc1	2260 nM	
O=C(NCCCNc1nc2ccccc2[nH]1)c1ccc(Cl)c(Cl)c1	170 nM	
Cn1cccc1C(=O)NCCCNc1nc2ccccc2[nH]1	> 5000 nM	
COC(=O)c1cccc(C(=O)NCCCNc2nc3ccccc3[nH]2)c1	630 nM	
O=C(NCCNc1nc2ccccc2[nH]1)c1cc(Cl)cc(Cl)c1	1830 nM	
O=C(NCCCNc1nc2c(F)cccc2[nH]1)c1cc(Cl)cc(Cl)c1	300 nM	
CC(C)(C)OC(=O)N1CCC(C(=O)NCCCNc2nc3ccccc3[nH]2)CC1	900 nM	IC50 [11]: > 50100 nM; selectivity ratio [12]: > 111; CC50 [1]: > 100000 nM; solubility kinetic [8]: 393 µM (≈ 158 µg/mL)
O=C(NCCCNc1nc2ccccc2[nH]1)c1cncc(Cl)c1	460 nM	
O=C(NCC(O)CNc1nc2ccccc2[nH]1)c1cc(Cl)cc(Cl)c1 (stereo unspecified)	1380 nM	
O=C(NCCCNc1nc2ccccc2[nH]1)c1cccc(CO)c1	> 5000 nM	
O=C(NCCCNc1nc2ccccc2[nH]1)c1cccc(Cl)c1	300 nM	
O=C(O)c1cccc(C(=O)NCCCNc2nc3ccccc3[nH]2)c1	> 5000 nM	
O=C(NCCCNc1nc2ccccc2[nH]1)C1CCNCC1	> 5000 nM	
Cc1ccc(C(=O)NCCCNc2nc3ccccc3[nH]2)o1	2260 nM	
O=C(NCCCNc1nc2cc(F)ccc2[nH]1)c1cc(Cl)cc(Cl)c1	120 nM	
CN(C)C(=O)c1cccc(C(=O)NCCCNc2nc3ccccc3[nH]2)c1	> 5000 nM	
O=C(NCCCNc1nc2cccnc2[nH]1)c1cc(Cl)cc(Cl)c1	2540 nM	
